Data set [1] in a line: melting temperature; fluorescence melt of hairpins on a sequencing array, two-state fit, raised by 9.35 °C to match UV melts. Particulars: sodium 0.088 M. In a few lines:
(§1)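 Cy3 signals were normalised both to pre-quench Cy3 and to control constructs. They came from library hairpins carrying annealed Cy3 and quencher oligos on a sequenced MiSeq flow cell, imaged in 50 mM Na-HEPES pH 8.0, 25 mM NaCl, in 2.5 °C steps up to 60 °C. Bootstrapped two-state fits gave melting temperature and folding enthalpy, and four replicates were combined by inverse variance. Fitted temperatures were then raised by 9.35 °C to match UV melts.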

Data set [2] can be described thus: folding enthalpy; higher = less favourable; fluorescence melt of hairpins on a sequencing array, two-state fit. Particulars: sodium 0.088 M. In a few lines:
as §1

With GATCGACCATCGATC ((((((...)))))), in data set [1], the Tm is 49.6 °C. For the same sequence, the folding enthalpy in data set [2] was -32.2 kcal/mol.
The corresponding values for GCTACCGAAAGGTTTAGC ((((((....)))..))) are 38.5 °C and -17.6 kcal/mol.
Turning to CGACACGGAAACGTATCG (((.(((....))).))), the Tm in data set [1] came to 42.3 °C. In data set [2], the folding enthalpy was -28.1 kcal/mol.
In the same order, the values of GGTTCGCGAAAGCGACC (((.(((....)))))) are 61.7 °C and -14.9 kcal/mol.
In the same order, the values of GGTGACGAAAGTCTACC ((((((....))).))) are 49 °C and -21.4 kcal/mol.
As for GTAACCGAAAGGTACTAC ((((((....)))..))), the Tm in data set [1] came out at 40.8 °C. For the same sequence, in data set [2], the folding enthalpy is -16.9 kcal/mol.
The corresponding values for GATCTATTGATAGATC ((((((....)))))) are 44.7 °C and -28.8 kcal/mol.
The corresponding values for GCGACTTCGAAAGAACGC (((..(((....)))))) are 36.7 °C and -22.4 kcal/mol.
In the same order, the values of GATCCATCACTGGATC ((((((....)))))) are 50.2 °C and -35.6 kcal/mol.
GATCGGCACGCCGATC ((((((....)))))): the Tm in data set [1] was determined as 67.8 °C. Moreover, in data set [2], the folding enthalpy is -31.6 kcal/mol.
The corresponding values for GTGTAATCGAAAGATCAC (((..(((....)))))) are 33.8 °C and -23.9 kcal/mol.
In the same order, the values of GCACTTCCGAAAGGATGC (((..(((....)))))) are 37.9 °C and -17.7 kcal/mol.
The corresponding values for GCACAGACGAAAGTCTGC (((..(((....)))))) are 34.5 °C and -8.42 kcal/mol.
As to GCCTGGTCGAAAGACGGC (((..(((....)))))), in data set [1], the Tm was 52.2 °C. Further, the folding enthalpy in data set [2] is -25.3 kcal/mol.
The corresponding values for GAGAGTCCGAAAGGACTC (((..(((....)))))) are 60.4 °C and -8.55 kcal/mol.
For GACGATGGAAACACCATC ((.(.((....)).).)), the Tm in data set [1] was 28.4 °C. For the same sequence, the folding enthalpy in data set [2] is -17 kcal/mol.
The corresponding values for GTGACACCGAAAGGTCAC (((..(((....)))))) are 47.8 °C and -25 kcal/mol.
The corresponding values for GTGTGACGAAAGTCTCAC (((.(((....))).))) are 55.9 °C and -31.9 kcal/mol.
GTCCTCGAAAGAGCTGAC ((((((....)))..))): the Tm in data set [1] came to 29.5 °C. The folding enthalpy in data set [2] is -12.4 kcal/mol.
Take GATCAACGATTTGATC ((((((....)))))): the Tm in data set [1] came to 39.3 °C. Also, the folding enthalpy in data set [2] was -24.9 kcal/mol.
In the same order, the values of GATCAGGATACTGATC ((((((....)))))) are 56 °C and -33.8 kcal/mol.
In the same order, the values of GATCTAGGCGTAGATC ((((((....)))))) are 45.4 °C and -32.4 kcal/mol.
With GCCGGGCGAAAGCCGCGC ((..(((....)))..)), in data set [1], the Tm is 60.1 °C. The folding enthalpy in data set [2] is -15.2 kcal/mol.
As for GAGCTTCCGAAAGGACTC (((..(((....)))))), the Tm in data set [1] is 29.2 °C. Moreover, the folding enthalpy in data set [2] is -27.4 kcal/mol.
The corresponding values for GATCCCGACCGGGATC ((((((....)))))) are 66.5 °C and -37.5 kcal/mol.
The corresponding values for GATCGTTCGACGATC ((((((...)))))) are 55.7 °C and -38.2 kcal/mol.
In the same order, the values of GGAGCCGAAAGGCTTCC ((((((....))).))) are 60.3 °C and -14.6 kcal/mol.
With GATCCAGCATGGATC ((((((...)))))), the Tm in data set [1] is 61.1 °C. In addition, in data set [2], the folding enthalpy is -45.4 kcal/mol.
In the same order, the values of GACTCCGAAAGGAGAGTC ((((((....)))..))) are 43 °C and -12.9 kcal/mol.
The corresponding values for GGACGCGAAAGCGCATCC ((((((....)))..))) are 34.5 °C and -10.1 kcal/mol.
GATCCTAGAGAGGATC ((((((....)))))): the Tm in data set [1] came out at 48 °C. In addition, the folding enthalpy in data set [2] was -35.4 kcal/mol.
In the same order, the values of GGGTCCGAAAGGACACCC ((((((....)))..))) are 55.5 °C and -11 kcal/mol.
Consider GCATCGGGAAACCAACGC ((.(.((....)).).)), for which the Tm in data set [1] amounted to 28.3 °C. Besides, the folding enthalpy in data set [2] was -17.7 kcal/mol.
The corresponding values for GGGAACGAAAGTTAGCCC ((((((....)))..))) are 33.1 °C and -17.2 kcal/mol.
The corresponding values for GACTCCGGAAACAGAGTC (((((.(....).))))) are 40.1 °C and -36.5 kcal/mol.
The corresponding values for GCCGTGCGAAAGCAGTGC ((..(((....)))..)) are 44.7 °C and -12.4 kcal/mol.
Regarding GGTTTGGGAAACCAGATC (.(.(((....))).).), in data set [1], the Tm amounted to 30 °C. Also, the folding enthalpy in data set [2] was -10.3 kcal/mol.
The corresponding values for GATCAAGCTTTGATC ((((((...)))))) are 43.4 °C and -29.5 kcal/mol.
The corresponding values for GCTTTTGGAAACGAAAGC (((((.(....).))))) are 47.2 °C and -39 kcal/mol.
Take GCCGACGGAAACATCGGC (((((.(....).))))): the Tm in data set [1] stood at 53 °C. In addition, the folding enthalpy in data set [2] was -38.6 kcal/mol.
With CGTAGGCGGAAACGCACG (((..(((....)))))), in data set [1], the Tm was determined as 42.1 °C. In addition, in data set [2], the folding enthalpy was -15.1 kcal/mol.
In the same order, the values of GCAACAGGAAACTGTTAC (.(((((....))))).) are 34 °C and -16.7 kcal/mol.
In the same order, the values of GTCTCACGAAAGTGCGAC (((.(((....))).))) are 50.3 °C and -38.7 kcal/mol.
The corresponding values for GGCAACGAAAGTTGTGCC ((((((....)))..))) are 51.2 °C and -13.5 kcal/mol.
As to GCTCTACGAAAGTAAGC (((.(((....)))))), the Tm in data set [1] turned out to be 38.7 °C. Moreover, the folding enthalpy in data set [2] is -18.8 kcal/mol.
In the case of GGGGGAGGAAACTTCCCC ((((.((....)).)))), the Tm in data set [1] stood at 54.4 °C. In data set [2], the folding enthalpy was -47.8 kcal/mol.
The corresponding values for GATCAGTAAGCTGATC ((((((....)))))) are 52.3 °C and -41.3 kcal/mol.
In the same order, the values of GTTCACGAAAGTGTAAAC ((((((....)))..))) are 28.2 °C and -12.3 kcal/mol.
The corresponding values for GGAATGGAAACATTCC ((((((....)))))) are 53.1 °C and -44.9 kcal/mol.
Turning to GATCTCACCTGAGATC ((((((....)))))), the Tm in data set [1] stood at 53.5 °C. The folding enthalpy in data set [2] was -44.1 kcal/mol.
The corresponding values for GCCTCGCGAAAGCGATGC ((.((((....)))).)) are 58.2 °C and -16.7 kcal/mol.
The corresponding values for GATCACCGGCGTGATC ((((((....)))))) are 54.7 °C and -37.7 kcal/mol.
The corresponding values for GCAGATTCGAAAGAATGC (((..(((....)))))) are 36.3 °C and -13.9 kcal/mol.
In the case of GATCCAACCTTGGATC ((((((....)))))), the Tm in data set [1] is 51.5 °C. Moreover, the folding enthalpy in data set [2] is -51.5 kcal/mol.
In the same order, the values of GCTTCGCGAAAGCCATGC ((.(.((....)).).)) are 34.6 °C and -9.05 kcal/mol.
In the same order, the values of GTGTGCCGAAAGGCCCAC (((.(((....))).))) are 53.1 °C and -25.3 kcal/mol.
In the same order, the values of GCCGTGCGAAAGCTTGGC (((..((....))..))) are 59.6 °C and -28.5 kcal/mol.
For the sequence GCTAGGCGAAAGCCTGGC ((.((((....)))).)), in data set [1], the Tm came out at 68.2 °C. The folding enthalpy in data set [2] was -21.1 kcal/mol.
In the same order, the values of GATCATTGTTATGATC ((((((....)))))) are 47.3 °C and -37 kcal/mol.
The corresponding values for GTCTTACGAAAGTAGGAC (((.(((....))).))) are 48.9 °C and -28.2 kcal/mol.
In the same order, the values of GATCATGTAGATGATC ((((((....)))))) are 51 °C and -38.9 kcal/mol.
With GATCGGTAAACCGATC ((((((....)))))), in data set [1], the Tm stood at 56.2 °C. Further, the folding enthalpy in data set [2] was -40.7 kcal/mol.
The corresponding values for GAAGATGGAAACATCTTC (((((((....))))))) are 53.5 °C and -48.6 kcal/mol.
Regarding GTGAGCCGAAAGGCACAC (((.(((....))).))), the Tm in data set [1] came to 59.8 °C. Besides, the folding enthalpy in data set [2] is -28.9 kcal/mol.
The corresponding values for GATCATACCATGATC ((((((...)))))) are 48.9 °C and -40.3 kcal/mol.
In the same order, the values of GGCCAAGGAAACTTGACC ((.((((....)))).)) are 43.1 °C and -30.3 kcal/mol.
The corresponding values for GATCCATAAATGGATC ((((((....)))))) are 50.3 °C and -47.5 kcal/mol.
Regarding GCGCAGTCGAAAGACCGC (((..(((....)))))), the Tm in data set [1] is 52.8 °C. Besides, the folding enthalpy in data set [2] was -26.1 kcal/mol.
On to GCGTTGCGAAAGCATAGC ((..(((....)))..)), for which the Tm in data set [1] is 58.4 °C. In addition, the folding enthalpy in data set [2] was -26.5 kcal/mol.
The corresponding values for GGGTATGGAAACATACTC (.(((((....))))).) are 44.8 °C and -23 kcal/mol.
With GGTGCCGAAAGGCAAACC ((((((....)))..))), in data set [1], the Tm was found to be 50.9 °C. For the same sequence, in data set [2], the folding enthalpy is -14.6 kcal/mol.
In the same order, the values of GTGTGAGGAAACTTACAC ((((.((....)).)))) are 43.9 °C and -37.6 kcal/mol.
Regarding GTAGGCGAAAGCCTTAC ((((((....))).))), the Tm in data set [1] amounted to 44.9 °C. Moreover, in data set [2], the folding enthalpy was -9.64 kcal/mol.
The corresponding values for GTCGTCGGAAACGACAAC ((.((((....)))).)) are 47.4 °C and -13 kcal/mol.

Source of the values: the array DNA melting data of Ke et al. (doi:10.1101/2024.01.08.574731).
